Measured values: ChEMBL document CHEMBL1153310, “New prostaglandin derivative for glaucoma treatment” (Bioorg Med Chem Lett, 2009)

Key:
[1] = organism: Oryctolagus cuniculus; assay: Toxicity in New Zealand albino rabbit assessed as tolerability at 0.01% by Draize test; type: organism-based; details: in vivo
Procedure, shortened: (§1)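 Ocular tolerability scored by Draize test in New Zealand albino rabbits at three concentrations, compared with placebo.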

[2] = tested on: Oryctolagus cuniculus; assay: Increase in glutathione levels in aqueous humor of normotensive pigmented rabbit at 0.01%, topical administration; type: functional, Aqueous humor of eyeball
Procedure, shortened: (§2)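 Normotensive rabbits given a single topical instillation at one of three dose levels. Aqueous humour centrifuged at 100.000g, 4 °C for 30 min. Supernatant diluted in phosphate-EDTA buffer and reacted with o-phthaldialdehyde (1 mg/ml) for 15 min at room temperature. Fluorescence read at ex 350/em 420 nm, calibrated with a GSH standard curve.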

[3] = tested on: Oryctolagus cuniculus; assay: Increase in glutathione levels in aqueous humor of carbomer-induced glaucomatous pigmented rabbit at 0.005%, topical administration continuously for 5 days by fluorimetry; type: functional, Aqueous humor of eyeball
Procedure, shortened: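 Carbomer-glaucomatous rabbits given daily topical 0.005% instillation for 5 days. Aqueous humour centrifuged at 100.000g, 4 °C for 30 min. Supernatant diluted in phosphate-EDTA buffer and reacted with o-phthaldialdehyde (1 mg/ml) for 15 min at room temperature. Fluorescence read at ex 350/em 420 nm against a GSH standard curve, in pmol/ml.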

[4] = tested on: Oryctolagus cuniculus; assay: Effect on intraocular pressure in carbomer-induced glaucoma in New Zealand albino rabbit assessed as AUC at 0.005%, topical administration measured after 4 hrs; type: functional, organism-based; parameters: time < 4 hr; details: Eye
Procedure, shortened: (§3)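 Glaucoma induced by carbomer injection into the anterior chamber; IOP checked every 30 min over the first 3 h, then at least three times daily until stabilized at high levels. Drug instilled topically, once (single-dose) or daily for 5 days (repeated). IOP measured by Tono-Pen tonometer; single-dose readings at 30, 60, 120 and 240 min; AUC in mm Hg h.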

[5] = organism: Oryctolagus cuniculus; assay: Toxicity in New Zealand albino rabbit assessed as tolerability at 0.005% by Draize test; type: organism-based; details: in vivo; procedure, shortened: as §1
[6] = tested on: Oryctolagus cuniculus; assay: Increase in glutathione levels in aqueous humor of normotensive pigmented rabbit at 0.005%, topical administration; type: functional, Aqueous humor of eyeball; procedure, shortened: as §2
[7] = tested on: Oryctolagus cuniculus; assay: Effect on intraocular pressure in carbomer-induced glaucoma in pigmented rabbit assessed as AUC at 0.005%, single topical administration measured over 4 hrs by tonometry; details: Eye
[8] = tested on: Oryctolagus cuniculus; assay: Effect on intraocular pressure in carbomer-induced glaucoma in pigmented rabbit assessed as AUC at 0.005%, topical administration continuously for 5 days; type: functional, organism-based; details: Eye; procedure, shortened: as §3
[9] = tested on: Oryctolagus cuniculus; assay: Reduction in intraocular pressure in carbomer-induced glaucoma in pigmented rabbit at 0.005%, single topical administration measured over 4 hrs relative to latanoprost; parameters: scale not given: the % may be the effect or the level left
[10] = organism: Oryctolagus cuniculus; assay: Toxicity in New Zealand albino rabbit assessed as tolerability at 0.008% by Draize test; type: organism-based; details: in vivo; procedure, shortened: as §1
[11] = tested on: Oryctolagus cuniculus; assay: Reduction in intraocular pressure in carbomer-induced glaucoma in pigmented rabbit at 0.005%, topical administration continuously for 5 days relative to latanoprost; type: functional, Eye; parameters: scale not given: the % may be the effect or the level left; procedure, shortened: as §3
[12] = tested on: Oryctolagus cuniculus; assay: Increase in cGMP levels in aqueous humor of carbomer-induced glaucomatous pigmented rabbit at 0.005%, topical administration continuously for 5 days by radioimmunoassay; type: functional, Aqueous humor of eyeball
Procedure, shortened: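 Aqueous humour taken after 5 days of daily topical instillation at 0.005%. Samples treated with 10% trichloroacetic acid and centrifuged. TCA extracted with 0.5 M tri-n-octylamine in 1,1,2-trichloro-1,2,2-trifluoroethane. cGMP quantified by radioimmunoassay using labelled cGMP.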

[13] = tested on: Oryctolagus cuniculus; assay: Increase in glutathione levels in aqueous humor of normotensive pigmented rabbit at 0.008%, topical administration; type: functional, Aqueous humor of eyeball; procedure, shortened: as §2
[14] = tested on: Oryctolagus cuniculus; assay: Reduction in intraocular pressure in carbomer-induced glaucoma in albino rabbit at 0.005%, topical administration measured after 120 mins; type: functional, Eye; procedure, shortened: as §3
[15] = tested on: Oryctolagus cuniculus; assay: Reduction in intraocular pressure in carbomer-induced glaucoma in albino rabbit at 0.005%, topical administration measured after 240 mins; type: functional, Eye; procedure, shortened: as §3
[16] = tested on: Oryctolagus cuniculus; assay: Reduction in intraocular pressure in carbomer-induced glaucoma in albino rabbit at 0.005%, topical administration measured after 30 mins; type: functional, Eye; procedure, shortened: as §3
[17] = tested on: Oryctolagus cuniculus; assay: Reduction in intraocular pressure in carbomer-induced glaucoma in pigmented rabbit at 0.005%, topical administration measured after 60 mins; type: functional, Eye; procedure, shortened: as §3
[18] = tested on: Oryctolagus cuniculus; assay: Reduction in intraocular pressure in carbomer-induced glaucoma in pigmented rabbit at 0.005%, topical administration continuously for 5 days; type: functional, Eye; procedure, shortened: as §3
[19] = tested on: Oryctolagus cuniculus; assay: Reduction in intraocular pressure in carbomer-induced glaucoma in pigmented rabbit at 0.005%, topical administration measured after 240 mins; type: functional, Eye; procedure, shortened: as §3
[20] = tested on: Oryctolagus cuniculus; assay: Reduction in intraocular pressure in carbomer-induced glaucoma in pigmented rabbit at 0.005%, topical administration continuously for 3 days; type: functional, Eye; procedure, shortened: as §3
[21] = tested on: Oryctolagus cuniculus; assay: Reduction in intraocular pressure in carbomer-induced glaucoma in pigmented rabbit at 0.005%, topical administration measured after 120 mins; type: functional, Eye; procedure, shortened: as §3
[22] = tested on: Oryctolagus cuniculus; assay: Reduction in intraocular pressure in carbomer-induced glaucoma in pigmented rabbit at 0.005%, topical administration for 1 day; type: functional, Eye; procedure, shortened: as §3
[23] = tested on: Oryctolagus cuniculus; assay: Reduction in intraocular pressure in carbomer-induced glaucoma in albino rabbit at 0.005%, topical administration measured after 60 mins; type: functional, Eye; procedure, shortened: as §3
[24] = tested on: Oryctolagus cuniculus; assay: Reduction in intraocular pressure in carbomer-induced glaucoma in albino rabbit at 0.005%, topical administration continuously measured after […]; type: functional, Eye; procedure, shortened: as §3
[25] = tested on: Oryctolagus cuniculus; assay: Reduction in intraocular pressure in carbomer-induced glaucoma in pigmented rabbit at 0.005%, topical administration continuously for 2 days; type: functional, Eye; procedure, shortened: as §3
[26] = tested on: Oryctolagus cuniculus; assay: Reduction in intraocular pressure in carbomer-induced glaucoma in pigmented rabbit at 0.005%, topical administration continuously for 4 days; type: functional, Eye; procedure, shortened: as §3
[27] = tested on: Oryctolagus cuniculus; assay: Reduction in intraocular pressure in carbomer-induced glaucoma in pigmented rabbit at 0.005%, topical administration measured after 30 mins; type: functional, Eye; procedure, shortened: as §3

O=C(CCC/C=C\C[C@@H]1[C@@H](CC[C@@H](O)CCc2ccccc2)[C@H](O)C[C@@H]1O)Oc1ccc(-c2cc(=S)ss2)cc1
Activity [1]: Non-toxic | Activity [2]: 82.89 pmol/mL | Activity [3]: 65.27 pmol/mL | AUC [4]: 106 mmHg.hr | Activity [5]: Non-toxic | Activity [6]: 60.04 pmol/mL | AUC [7]: 75.2 mmHg.hr | AUC [8]: 2090 mmHg.hr | Activity [9]: 30.8% | Activity [10]: Non-toxic | Activity [11]: 27% | Activity [12]: 118 fmol/mL | Activity [13]: 69.83 pmol/mL

Oc1ccc(-c2cc(=S)ss2)cc1
Activity [3]: 60.4 pmol/mL | Activity [14]: 26.2 mmHg | Activity [15]: 25.2 mmHg | Activity [6]: 58.3 pmol/mL | Activity [16]: 29.5 mmHg | Activity [17]: 29 mmHg | Activity [18]: 22 mmHg | Activity [19]: 23.5 mmHg | Activity [20]: 23 mmHg | Activity [21]: 26 mmHg | Activity [22]: 26.7 mmHg | Activity [23]: 28 mmHg | Activity [24]: 25 mmHg | Activity [25]: 26 mmHg | Activity [12]: 122 fmol/mL | Activity [26]: 22.2 mmHg | Activity [27]: 30 mmHg

CC(C)OC(=O)CCC/C=C\C[C@@H]1[C@@H](CC[C@@H](O)CCc2ccccc2)[C@H](O)C[C@@H]1O [LATANOPROST]
Activity [3]: 36.44 pmol/mL | AUC [4]: 119 mmHg.hr | Activity [6]: 38.7 pmol/mL | AUC [7]: 109 mmHg.hr | AUC [8]: 2660 mmHg.hr | Activity [12]: 71.8 fmol/mL
